Data as given in ChEMBL document CHEMBL4513216, “Probing the Open Global Health Chemical Diversity Library for Multistage-Active Starting Points for Next-Generation Antimalarials” (ACS Infect Dis, 2020).

Assay: Toxicity liver stage against HepG2, at 10uM
Assay type: cell-based
Design: test concentration 10 uM, cell line HepG2-A16-CD81EGFP
Conditions: human, HepG2-A16-CD81EGFP cells; read-out: INHIBITION
In short: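 Uninfected HepG2-A16-CD81EGFP cells, 3 × 10^3 per well, 1536-well, plated on prespotted compound at 10 μM final, parasite-free screening media added to match infected plates; puromycin 10 μM positive, DMSO 0.5% negative; run in parallel with 48 h PbLuc assay at 37 °C, 5% CO2; viability by CellTiter-Glo luminescence, normalized to controls.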

CN(Cc1ccco1)[C@@H]1CN(Cc2ccccn2)C[C@@H]2CCCO[C@@H]21
cytotoxicity at 10 µM: 0.34%

CC(C)c1cc(NC(=O)c2ccc([S+]([O-])C(C)C)cc2)[nH]n1 (centres undefined)
cytotoxicity at 10 µM: -7.52%

Cc1nc(C)c(CC(=O)NCc2ccc(F)cc2)s1
cytotoxicity at 10 µM: 8.05%

C[C@@H]1CN(C2CCN(c3ccccc3F)CC2)CC[C@]1(C)O
cytotoxicity at 10 µM: -5.32%

CCc1nc(CC)n(CC(=O)N(C)CC(F)(F)F)n1
cytotoxicity at 10 µM: 2.19%

CCC(Nc1ccc(Oc2ccc(C#N)cc2OC)cc1)C(N)=O (centres undefined)
cytotoxicity at 10 µM: 65.7%

Cn1cc(CN2C[C@H]3CN(c4cncnc4)C(=O)[C@H]3C2)cn1
cytotoxicity at 10 µM: -0.0682%

CCc1n[nH]c(C2CN(Cc3csc(C4CCCC4)n3)CCO2)n1 (centres undefined)
cytotoxicity at 10 µM: -14.6%

CS(=O)(=O)c1nnc(NC(=O)CCc2cccs2)[nH]1
cytotoxicity at 10 µM: 8.91%

CCN(CCO)C(=O)c1cc(Cn2c(C)nc3ccccc32)[nH]n1
cytotoxicity at 10 µM: 8.51%

Cc1cnn(CC2CCCN2C(=O)c2cc(O)nc3ccccc23)c1 (centres undefined)
cytotoxicity at 10 µM: -6.5%

CCN(C)Cc1nc(-c2ccccc2NS(C)(=O)=O)oc1C
cytotoxicity at 10 µM: 3.63%

O=C(CNC(=O)Nc1cccc(Cl)c1SC(F)F)NC1CC1
cytotoxicity at 10 µM: 0.797%

CCc1noc(C(C)N2CCN(Cc3nnc(C4CC4)o3)CC2)n1 (centres undefined)
cytotoxicity at 10 µM: -4.79%

CCn1c(CN(C)C)nnc1C1CCN(c2nccc(NC)n2)CC1
cytotoxicity at 10 µM: 7.36%

CC(C)(CNCc1ccc(OCc2cscn2)cc1)C(N)=O
cytotoxicity at 10 µM: -137%

CN(C)CCN1CCN(Cc2cccc(C#N)c2)Cc2cccnc21
cytotoxicity at 10 µM: -1.57%

COCCN(CCOC)C(=O)c1cc(F)cc2[nH]cnc12
cytotoxicity at 10 µM: -8%

CCN(Cc1ccc(S(C)(=O)=O)cc1)Cc1nc(COC)no1
cytotoxicity at 10 µM: -10.8%

CCc1ccc(CN2C[C@@H]3OCCN(c4ccnc(N(C)C)n4)[C@@H]3C2)o1
cytotoxicity at 10 µM: 61.8%

Cc1ccsc1CNC1CCCc2c1cnn2C (centres undefined)
cytotoxicity at 10 µM: 2.27%

COc1c(C2CCCN2C(=O)c2ccc(O)nc2)c(C)nn1C (centres undefined)
cytotoxicity at 10 µM: 2.63%

Cc1cnn(CC2CCCCN2Cc2ncc(C(C)(C)C)o2)c1 (centres undefined)
cytotoxicity at 10 µM: -3.44%

Cc1ccc(CNCC2Cn3nncc3CO2)o1 (centres undefined)
cytotoxicity at 10 µM: -113%

CC(=O)c1cc(CN2CCCC2c2nc3ccc(C)cc3[nH]2)cs1 (centres undefined)
cytotoxicity at 10 µM: 3.01%

O=C(Cc1ccccc1)N1CCCC2(COCCN(CC3CC3)C2)C1 (centres undefined)
cytotoxicity at 10 µM: -1.03%

O=c1ccc2c(n1CC1CC1)CCC(NCc1cccs1)C2 (centres undefined)
cytotoxicity at 10 µM: -111%

CS(=O)(=O)N1CCC(CNc2c(Cl)cccc2C#N)CC1
cytotoxicity at 10 µM: -6.67%

CC(NC(=O)c1cccs1)C(=O)NCc1ccccn1 (centres undefined)
cytotoxicity at 10 µM: -12.3%

CNc1cc2c(nn1)CCN(C(=O)C1CCCc3ccccc31)C2 (centres undefined)
cytotoxicity at 10 µM: -17.2%

Cc1cc(C(=O)N2CCOC(c3nc(C(C)C)n[nH]3)C2)c(C)s1 (centres undefined)
cytotoxicity at 10 µM: -5.72%

Cc1cc(C2CCCN(C(=O)COc3cccc(F)c3)C2)n[nH]1 (centres undefined)
cytotoxicity at 10 µM: 5.95%

CN(Cc1cc2n(n1)CCNC2)Cc1noc(C2CCC2)n1
cytotoxicity at 10 µM: 15.2%

CCC(=O)N1CCN(C(=O)Nc2cccc(C#N)c2)[C@H]2CS(=O)(=O)C[C@H]21
cytotoxicity at 10 µM: -46%

Cc1cc(C(F)(F)F)nc(N2CCN3CCCC3C2)n1 (centres undefined)
cytotoxicity at 10 µM: 4.78%

Cc1noc(C2CCCN(C(=O)CCNc3ncccn3)C2)n1 (centres undefined)
cytotoxicity at 10 µM: -8.27%

Cc1nn(C)c(Cl)c1C1CCCN1C(=O)c1ccc2c(c1)OCO2 (centres undefined)
cytotoxicity at 10 µM: -2.9%

COc1ccccc1-c1ncc(CN2CCCC[C@H](N(C)C)C2)s1
cytotoxicity at 10 µM: -5.23%

Cc1cc(C(F)(F)F)nn1CCCNC(=O)C1CCN(S(C)(=O)=O)CC1
cytotoxicity at 10 µM: -4.56%

c1ccc(-c2nc(CNC3CCCN(c4cccnn4)C3)no2)cc1 (centres undefined)
cytotoxicity at 10 µM: 15.9%

COc1ccc(C)cc1NC(=O)C1CSc2ncc(C)c(=O)n2C1 (centres undefined)
cytotoxicity at 10 µM: -1.99%

Cc1c[nH]nc1C1CCCCN1C(=O)CCn1nccc1C (centres undefined)
cytotoxicity at 10 µM: -6.39%

CN1CCCC(CCC(=O)N2CCc3onc(C(=O)N(C)C)c3C2)C1 (centres undefined)
cytotoxicity at 10 µM: -11%

c1ccc(CCN2CCCC(Cn3ccnc3)C2)cc1 (centres undefined)
cytotoxicity at 10 µM: 1.43%

Cc1nc(N)cc(C2CN(C(=O)c3ccn(C)n3)CCO2)n1 (centres undefined)
cytotoxicity at 10 µM: 0.0241%

CCNc1nnc(SCc2nnc(C(C)(C)C)o2)s1
cytotoxicity at 10 µM: -1.79%

Clc1ccccc1CN1CCc2nc(C3CCNCC3)ncc2C1
cytotoxicity at 10 µM: -36.6%

CCC(C)NC(=O)c1nnn(-c2cccc3c2CCN(C)C3)c1C (centres undefined)
cytotoxicity at 10 µM: -6.39%

CC(C(=O)NC1CC1)N1CCN(Cc2ccn(C)c(=O)c2)CC1 (centres undefined)
cytotoxicity at 10 µM: -5.57%

CC1CCN(c2ccc(CNC(=O)NCCn3ccnc3)cn2)CC1
cytotoxicity at 10 µM: -9.48%

CN(C)c1ncccc1CNS(=O)(=O)c1ccc(C(N)=O)cc1
cytotoxicity at 10 µM: -4.08%

NC(=O)CN1C(=O)CO[C@H]2CN(Cc3ccccc3)C[C@H]21
cytotoxicity at 10 µM: 0.67%

COc1ccccc1CNC(=O)c1ccccc1-n1cnc(CN)c1
cytotoxicity at 10 µM: -10.6%

O=C(CCSc1ccc(F)cc1)NS(=O)(=O)c1ccc2c(c1)OCCO2
cytotoxicity at 10 µM: 2.36%

O=C1CC(c2cccnc2)c2c(c(C(=O)O)cn2-c2cccc(F)c2)N1 (centres undefined)
cytotoxicity at 10 µM: -0.585%

COCc1nc(C(=O)N2CCN(Cc3ccsc3)CC2)cs1
cytotoxicity at 10 µM: -0.684%

CC/C=C(/C)C(=O)NS(=O)(=O)c1ccc(C#N)c(C(F)(F)F)c1
cytotoxicity at 10 µM: 2.99%

CC(C)(C)c1ncc(CNc2ccn(CCc3ccncc3)n2)s1
cytotoxicity at 10 µM: 26.1%

COc1ccc([C@@H]2CN(Cc3cccnc3N)C[C@H]2NC(C)=O)cc1
cytotoxicity at 10 µM: 0.0652%

CCCOc1cccc(NC(=O)NC2CCc3nc(C)nn3C2)c1 (centres undefined)
cytotoxicity at 10 µM: -1.65%

O=C1N(Cc2ccccn2)C[C@H]2CN(C3CCOCC3)CCN12
cytotoxicity at 10 µM: 7.94%

Cc1noc(C)c1C[S+]([O-])Cc1cn2cccc(C)c2n1 (centres undefined)
cytotoxicity at 10 µM: 2.14%

CCc1nc(CN(C(C)=O)C2CCN(CCc3cccs3)C2)no1 (centres undefined)
cytotoxicity at 10 µM: -4.62%

Cc1cc(C(=O)N2CCCC3(C=Cc4ccccc4O3)CC2)cc(=O)[nH]1 (centres undefined)
cytotoxicity at 10 µM: 8.06%

O=C1CCc2cc(S(=O)(=O)NC(=O)c3ccc4c(c3)CCO4)ccc2N1
cytotoxicity at 10 µM: -17.7%

Cn1cc(CN2C[C@@H]3COC[C@]3(COc3ccc(C#N)cn3)C2)cn1
cytotoxicity at 10 µM: -11.3%

C[C@@H]1CN(Cc2ccc(-c3ccncc3)cc2F)CC(C(N)=O)O1 (some centres undefined)
cytotoxicity at 10 µM: 2.4%

Cc1ccc(CN2CCO[C@@H]3C[C@@H](C(=O)NC(C)C)C[C@H]32)o1
cytotoxicity at 10 µM: 6.1%

c1ccc(-c2cc(NCCCC3CCOC3)n3nccc3n2)cc1 (centres undefined)
cytotoxicity at 10 µM: -0.309%

COCCOCC(=O)Nc1cc(C)ccc1F
cytotoxicity at 10 µM: 3.91%

Cc1cc(N2Cc3cnn(CCO)c3C2)nc(-c2ccccc2)n1
cytotoxicity at 10 µM: -156%

CCSc1ccc(C(=O)NCCc2nnc(-c3ccco3)[nH]2)cn1
cytotoxicity at 10 µM: 10.7%

CC(C)c1noc(CCC(=O)NC(C)c2nnc3n2CCC3)n1 (centres undefined)
cytotoxicity at 10 µM: 2.59%

OC1CCN(c2cncc(CCC3CCCN3)n2)CC1 (centres undefined)
cytotoxicity at 10 µM: -0.24%

O=C(CCc1nc(C2CC2)no1)c1ccc2c(c1)OCCO2
cytotoxicity at 10 µM: -7.04%

Cc1nc2n(n1)CC(NCc1cnn(-c3ccccc3)n1)CC2 (centres undefined)
cytotoxicity at 10 µM: -3.69%

COCc1nc2cc(NCc3sc(C)nc3C)ccc2o1
cytotoxicity at 10 µM: 29.1%

N#Cc1ccc(CNCCc2cc(F)cc3c2OCOC3)cc1
cytotoxicity at 10 µM: 6.58%

O=C(O)c1ncccc1N1CCCCC1
cytotoxicity at 10 µM: 4.19%

c1ccc(-c2cc(CC3(NCc4ncc[nH]4)COC3)no2)cc1
cytotoxicity at 10 µM: 2.05%

CC(C)c1ncc2c(n1)CN(Cc1noc(-c3ccccc3)n1)CC2
cytotoxicity at 10 µM: -0.414%

Cc1nc(CN2CCO[C@H]3[C@H](OCC(=O)N(C)C)CC[C@@H]32)cs1
cytotoxicity at 10 µM: 0.129%

CCC1=N[C@@]2(CC[C@@H]3CN(CC)C[C@@H]32)C(=O)N1C
cytotoxicity at 10 µM: -102%

CS(=O)(=O)c1cccc(C(=O)NCC2(c3ccccc3)CC2)c1
cytotoxicity at 10 µM: 1.47%

CCN(C)S(=O)(=O)NCC1(c2cccc(Br)c2)CC1
cytotoxicity at 10 µM: 10.7%

CC(=O)N1CCC1c1cc(N2CCSCC2)nc(C)n1 (centres undefined)
cytotoxicity at 10 µM: 6.53%

CCC(Oc1ccc(N(C)S(C)(=O)=O)cc1)C(=O)N(C)C (centres undefined)
cytotoxicity at 10 µM: -4.97%

CCCc1nnc2sc(C3CCN(CC)CC3)nn12
cytotoxicity at 10 µM: 4.6%

c1cc(CN2CC[C@@H]3CN(c4cnccn4)C[C@@H]3C2)ccn1
cytotoxicity at 10 µM: -119%

Cc1nccc(C2(C)CCCNC2)n1 (centres undefined)
cytotoxicity at 10 µM: 9.22%

O=C(Cc1cccs1)N1C[C@@H]2COC[C@]2(COc2cccnc2)C1
cytotoxicity at 10 µM: -21.1%

CN1CC(=O)N(c2ccsc2)CC12CCN(Cc1nccn1C)C2 (centres undefined)
cytotoxicity at 10 µM: -0.269%

O=C(NCCc1nnc2n1CCC2)c1ccccc1OC1CCCC1
cytotoxicity at 10 µM: -2.27%

Cc1ccc(S(=O)(=O)N2CCN(CCCO)CC2)s1
cytotoxicity at 10 µM: -9.12%

CCN(C(=O)c1cc(C)nc2ccccc12)C1CC(=O)NC1=O (centres undefined)
cytotoxicity at 10 µM: 3.04%

CN1CCN(C(=O)C2CCN(c3cccnn3)C2)CC1 (centres undefined)
cytotoxicity at 10 µM: -32.4%

CNC(=O)[C@H]1C[C@@H]2CN(C(=O)c3cnc(C)cn3)C[C@@H]2N1C
cytotoxicity at 10 µM: -108%

CS(=O)(=O)NCC1(O)CCCN(C(=O)CCn2cc(Cl)cn2)CC1 (centres undefined)
cytotoxicity at 10 µM: -144%

CC(C)(C)c1ncc(CNCC2CN(C3CC3)CCO2)s1 (centres undefined)
cytotoxicity at 10 µM: 0.948%

CCOc1ccccc1CCNC(=O)NCC(O)c1ccsc1 (centres undefined)
cytotoxicity at 10 µM: -2.23%

CCOc1ccc(-c2ccnc(COc3ccccc3)n2)cc1C(=O)O
cytotoxicity at 10 µM: -1.84%

O=C(c1cnco1)N1CCCC(Cc2cccc3ncccc23)C1 (centres undefined)
cytotoxicity at 10 µM: 2.16%

Cn1ccc(C(=O)N2CCCC(c3cc(O)n(C)n3)C2)n1 (centres undefined)
cytotoxicity at 10 µM: -13.7%

Cc1cc(NC(=O)CCn2nc(C)c3ccccc32)n(C(C)C)n1
cytotoxicity at 10 µM: 4.95%

NC(=O)C1Cc2ccccc2CN1CCC(=O)N1CCc2ccccc21 (centres undefined)
cytotoxicity at 10 µM: -4.23%

Cc1nnc2ccc(N3CCN(CCc4ccccn4)CC3)nn12
cytotoxicity at 10 µM: -8.76%

CC(C)N(C)Cc1cnc2n1CCN(C(=O)Cc1ccsc1)C2
cytotoxicity at 10 µM: -118%

CNC(=O)CSc1cnn(CC(=O)Nc2cccc(Cl)c2C)c(=O)c1Cl
cytotoxicity at 10 µM: -17.6%

COCc1nc(CN2C(=O)OC[C@@H]2C(C)C)no1
cytotoxicity at 10 µM: -12.4%
